{
  "source": "ChEMBL document CHEMBL1145835",
  "about": "“Novel potent 5-HT(1F) receptor agonists: structure-activity studies of a series of substituted N-[3-(1-methyl-4-piperidinyl)-1H-pyrrolo[3,2-b]pyridin-5-yl]amides” (J Med Chem, 2003)",
  "key": {"[1]": {"target": "T1, 5-hydroxytryptamine receptor 1A (Homo sapiens, UniProt P08908)", "T1 sequence (P08908 whole entry)": "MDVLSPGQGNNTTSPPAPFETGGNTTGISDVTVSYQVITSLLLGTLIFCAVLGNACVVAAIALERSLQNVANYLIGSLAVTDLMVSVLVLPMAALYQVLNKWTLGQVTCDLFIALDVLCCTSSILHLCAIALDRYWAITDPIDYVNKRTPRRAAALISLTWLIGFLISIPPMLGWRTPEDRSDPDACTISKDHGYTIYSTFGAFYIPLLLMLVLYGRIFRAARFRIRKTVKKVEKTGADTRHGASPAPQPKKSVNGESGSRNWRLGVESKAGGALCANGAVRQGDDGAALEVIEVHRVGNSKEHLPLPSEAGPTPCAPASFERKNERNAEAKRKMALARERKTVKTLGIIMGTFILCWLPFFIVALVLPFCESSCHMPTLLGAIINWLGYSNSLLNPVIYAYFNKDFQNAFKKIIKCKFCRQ", "test": "In vitro binding affinity by radioligand binding assay using cell line expressing human 5-hydroxytryptamine 1A receptor", "outline": "(§1)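 Ki (nM) from radioligand binding on cell lines each expressing one human serotonin receptor subtype. Values are means of at least three determinations with SEM. ND: Ki not determined, when a 10⁻⁷ M test ligand gave <50% displacement of radioligand.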"}, "[2]": {"target": "5-hydroxytryptamine receptor 1B (Homo sapiens, UniProt P28222)", "sequence (P28222 whole entry)": "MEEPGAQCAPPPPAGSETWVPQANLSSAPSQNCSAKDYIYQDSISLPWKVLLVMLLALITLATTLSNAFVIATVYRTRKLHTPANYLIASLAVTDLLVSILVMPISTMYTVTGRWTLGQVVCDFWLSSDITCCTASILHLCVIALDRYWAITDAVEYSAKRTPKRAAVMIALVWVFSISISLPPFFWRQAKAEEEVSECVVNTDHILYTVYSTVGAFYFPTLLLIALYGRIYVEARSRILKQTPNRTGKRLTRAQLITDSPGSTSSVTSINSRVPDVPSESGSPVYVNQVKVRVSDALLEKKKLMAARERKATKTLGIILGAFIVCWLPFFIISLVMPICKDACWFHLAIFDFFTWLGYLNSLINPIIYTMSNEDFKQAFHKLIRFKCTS", "test": "In vitro binding affinity by radioligand binding assay using cell line expressing human 5-hydroxytryptamine 1B receptor", "outline": "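Ki (nM) from radioligand binding on cell lines each expressing one human serotonin receptor subtype. Values are means of at least three determinations with SEM.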"}, "[3]": {"target": "T2, 5-hydroxytryptamine receptor 1F (Homo sapiens, UniProt P30939)", "T2 sequence (P30939 whole entry)": "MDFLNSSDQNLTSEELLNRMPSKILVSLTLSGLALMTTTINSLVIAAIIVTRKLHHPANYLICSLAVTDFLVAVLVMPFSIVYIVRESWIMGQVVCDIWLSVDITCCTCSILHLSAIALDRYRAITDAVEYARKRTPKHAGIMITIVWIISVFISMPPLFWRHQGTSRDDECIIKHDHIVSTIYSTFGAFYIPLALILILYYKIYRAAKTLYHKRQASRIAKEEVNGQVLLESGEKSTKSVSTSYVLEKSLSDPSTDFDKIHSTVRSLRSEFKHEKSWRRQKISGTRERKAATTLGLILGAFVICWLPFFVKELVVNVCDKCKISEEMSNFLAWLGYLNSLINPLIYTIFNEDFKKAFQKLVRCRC", "test": "In vitro effective concentration for stimulation of [35S]GTP-gamma-S, binding in mouse LM(tk-)cells expressing the human 5-hydroxytryptamine 1F receptor", "format": "functional"}, "[4]": {"target": "T3, 5-hydroxytryptamine receptor 1F (Homo sapiens) (UniProt P30939)", "T3 sequence (whole entry)": "T2 sequence (P30939 whole entry)", "test": "Maximum stimulation of [35S]GTP-gamma-S, binding expressed relative to the maximal effect of 5-hydroxytryptamine […]", "format": "functional"}, "[5]": {"target": "T2, 5-hydroxytryptamine receptor 1F", "test": "In vitro binding affinity was determined by radioligand binding assay using cell line expressing human 5-hydroxytryptamine 1F receptor", "outline": "as §1"}, "[6]": {"target": "5-hydroxytryptamine receptor 1E (Homo sapiens, UniProt P28566)", "sequence (P28566 whole entry)": "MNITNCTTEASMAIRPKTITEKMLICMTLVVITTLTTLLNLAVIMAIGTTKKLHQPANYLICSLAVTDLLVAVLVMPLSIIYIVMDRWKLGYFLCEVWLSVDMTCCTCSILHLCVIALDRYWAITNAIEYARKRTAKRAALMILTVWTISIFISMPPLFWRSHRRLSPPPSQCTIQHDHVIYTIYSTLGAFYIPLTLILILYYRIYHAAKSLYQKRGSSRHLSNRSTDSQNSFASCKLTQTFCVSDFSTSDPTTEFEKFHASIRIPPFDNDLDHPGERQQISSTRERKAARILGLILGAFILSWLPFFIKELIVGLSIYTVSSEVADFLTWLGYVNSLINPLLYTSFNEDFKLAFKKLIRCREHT", "test": "In vitro binding affinity by radioligand binding assay using cell line expressing human 5-hydroxytryptamine 1E receptor"}, "[7]": {"target": "5-hydroxytryptamine receptor 1D (Homo sapiens, UniProt P28221)", "sequence (P28221 whole entry)": "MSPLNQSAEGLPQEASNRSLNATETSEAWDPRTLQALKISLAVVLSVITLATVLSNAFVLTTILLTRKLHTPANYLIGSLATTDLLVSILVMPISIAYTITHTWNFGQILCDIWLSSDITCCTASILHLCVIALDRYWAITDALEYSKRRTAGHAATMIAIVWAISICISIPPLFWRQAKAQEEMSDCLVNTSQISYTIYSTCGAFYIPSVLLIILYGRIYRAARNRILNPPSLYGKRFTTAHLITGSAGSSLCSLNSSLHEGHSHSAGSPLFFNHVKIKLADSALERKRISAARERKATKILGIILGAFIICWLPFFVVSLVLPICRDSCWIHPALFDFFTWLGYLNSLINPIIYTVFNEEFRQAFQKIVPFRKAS", "test": "In vitro binding affinity by radioligand binding assay using cell line expressing human 5-hydroxytryptamine 1D receptor", "outline": "as §1"}, "[8]": {"target": "T4, 5-hydroxytryptamine receptor 2C (Homo sapiens, UniProt P28335)", "T4 sequence (P28335 whole entry)": "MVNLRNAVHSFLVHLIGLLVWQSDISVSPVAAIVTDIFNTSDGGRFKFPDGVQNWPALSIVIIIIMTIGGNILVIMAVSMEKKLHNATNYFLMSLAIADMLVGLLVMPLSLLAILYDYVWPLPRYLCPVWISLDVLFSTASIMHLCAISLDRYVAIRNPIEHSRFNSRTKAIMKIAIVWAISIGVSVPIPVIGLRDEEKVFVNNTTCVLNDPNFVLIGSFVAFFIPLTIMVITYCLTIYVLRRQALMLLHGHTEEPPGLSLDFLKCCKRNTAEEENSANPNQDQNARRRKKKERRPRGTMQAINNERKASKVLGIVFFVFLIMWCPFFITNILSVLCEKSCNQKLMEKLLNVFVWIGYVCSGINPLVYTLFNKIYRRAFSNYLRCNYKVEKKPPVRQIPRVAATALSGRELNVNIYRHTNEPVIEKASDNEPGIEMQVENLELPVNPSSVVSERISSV", "test": "In vitro binding affinity by radioligand binding assay using cell line expressing human 5-hydroxytryptamine 2C receptor"}, "[9]": {"target": "5-hydroxytryptamine receptor 2B (Homo sapiens, UniProt P41595)", "sequence (P41595 whole entry)": "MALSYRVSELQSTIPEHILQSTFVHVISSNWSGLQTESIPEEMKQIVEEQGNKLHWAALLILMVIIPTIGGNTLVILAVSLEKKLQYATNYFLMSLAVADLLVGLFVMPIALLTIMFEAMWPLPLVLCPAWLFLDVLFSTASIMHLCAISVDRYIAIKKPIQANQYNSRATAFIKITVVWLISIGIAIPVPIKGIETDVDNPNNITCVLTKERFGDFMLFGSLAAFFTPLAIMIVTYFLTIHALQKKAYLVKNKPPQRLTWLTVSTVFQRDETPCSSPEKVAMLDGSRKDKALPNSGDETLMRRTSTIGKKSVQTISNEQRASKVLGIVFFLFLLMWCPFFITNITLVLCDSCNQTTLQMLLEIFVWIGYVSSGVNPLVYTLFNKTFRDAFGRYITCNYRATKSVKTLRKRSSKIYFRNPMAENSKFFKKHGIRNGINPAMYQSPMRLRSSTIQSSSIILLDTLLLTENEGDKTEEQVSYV", "test": "In vitro binding affinity by radioligand binding assay using cell line expressing human 5-hydroxytryptamine 2B receptor"}, "[10]": {"target": "5-hydroxytryptamine receptor 2A (Homo sapiens, UniProt P28223)", "sequence (P28223 whole entry)": "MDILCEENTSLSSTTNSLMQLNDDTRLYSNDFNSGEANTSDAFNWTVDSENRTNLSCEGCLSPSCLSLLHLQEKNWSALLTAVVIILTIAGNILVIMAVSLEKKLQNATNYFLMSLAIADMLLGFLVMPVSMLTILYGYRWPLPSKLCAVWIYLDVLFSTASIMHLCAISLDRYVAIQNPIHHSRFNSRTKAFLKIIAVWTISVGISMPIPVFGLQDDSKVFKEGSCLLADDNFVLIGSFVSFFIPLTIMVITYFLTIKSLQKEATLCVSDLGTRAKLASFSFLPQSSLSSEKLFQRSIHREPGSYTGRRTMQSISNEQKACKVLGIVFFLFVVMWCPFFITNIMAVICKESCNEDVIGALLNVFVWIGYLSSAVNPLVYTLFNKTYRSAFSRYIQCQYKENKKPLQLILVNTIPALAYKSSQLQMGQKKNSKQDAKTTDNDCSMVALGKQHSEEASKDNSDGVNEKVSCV", "test": "In vitro binding affinity by radioligand binding assay using cell line expressing human 5-hydroxytryptamine 2A receptor"}, "[11]": {"target": "5-hydroxytryptamine receptor 6 (Homo sapiens, UniProt P50406)", "sequence (P50406 whole entry)": "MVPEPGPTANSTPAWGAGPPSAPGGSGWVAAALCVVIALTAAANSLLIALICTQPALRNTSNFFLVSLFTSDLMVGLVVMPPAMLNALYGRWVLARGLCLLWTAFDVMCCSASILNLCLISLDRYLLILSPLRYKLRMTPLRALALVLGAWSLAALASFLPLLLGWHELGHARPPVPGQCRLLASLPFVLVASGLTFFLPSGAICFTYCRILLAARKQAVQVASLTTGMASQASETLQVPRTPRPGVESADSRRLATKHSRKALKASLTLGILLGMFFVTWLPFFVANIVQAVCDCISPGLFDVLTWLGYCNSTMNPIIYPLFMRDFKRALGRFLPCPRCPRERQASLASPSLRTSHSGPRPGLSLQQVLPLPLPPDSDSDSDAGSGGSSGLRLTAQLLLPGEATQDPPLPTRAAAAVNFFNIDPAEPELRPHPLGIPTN", "test": "In vitro binding affinity by radioligand binding assay using cell line expressing human 5-hydroxytryptamine 6 receptor"}, "[12]": {"target": "5-hydroxytryptamine receptor 4 (Homo sapiens, UniProt Q13639)", "sequence (Q13639 whole entry)": "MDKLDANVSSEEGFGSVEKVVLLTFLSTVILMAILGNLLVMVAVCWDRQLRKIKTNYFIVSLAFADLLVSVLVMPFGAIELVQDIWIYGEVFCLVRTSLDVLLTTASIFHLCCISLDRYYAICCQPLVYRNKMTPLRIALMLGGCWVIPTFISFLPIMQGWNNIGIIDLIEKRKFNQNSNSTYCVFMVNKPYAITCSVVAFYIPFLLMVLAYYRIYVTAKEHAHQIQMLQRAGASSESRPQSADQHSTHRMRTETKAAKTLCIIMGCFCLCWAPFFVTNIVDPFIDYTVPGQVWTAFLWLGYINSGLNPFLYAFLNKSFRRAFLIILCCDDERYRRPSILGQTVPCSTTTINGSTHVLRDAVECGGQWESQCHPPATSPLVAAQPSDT", "test": "In vitro binding affinity by radioligand binding assay using cell line expressing human 5-hydroxytryptamine 4 receptor"}, "Cavia porcellus [13]": {"tested_on": "Cavia porcellus", "test": "In vivo efficacy in neurogenic plasma protein extravasation screen using guinea pig neurogenic PPE assay (1 ng/kg, po) at 1 hr postdose", "format": "functional", "outline": "(§2)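 Guinea pig neurogenic dural PPE screen. Single oral dose of 1 ng/kg, then unilateral trigeminal ganglion stimulation with Evan's blue-labelled plasma protein leakage. Read-out is the fluorescence ratio of stimulated to unstimulated dura at 1 h or 24 h postdose. A ratio near 1 means full efficacy; near 1.8 means ineffective.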"}, "Cavia porcellus [14]": {"tested_on": "Cavia porcellus", "test": "In vivo efficacy in neurogenic plasma protein extravasation screen using guinea pig neurogenic PPE assay (1 ng/kg, po) at 24 hr postdose", "format": "functional", "outline": "as §2"}, "Oryctolagus cuniculus [15]": {"organism": "Oryctolagus cuniculus", "test": "In vitro contractile response in rabbit saphenous vein", "format": "functional", "outline": "(§3)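 Rabbit saphenous vein rings. Maximal contraction is expressed as % of the contraction induced by KCl (67 mM), with the concentration giving the maximal response recorded. Means (SEM) of three to seven determinations.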"}, "[16]": {"target": "T2, 5-hydroxytryptamine receptor 1F", "test": "In vitro effective concentration for stimulation of [35S]GTP-gamma-S, binding in mouse LM(tk-)cells expressing the human 5-HT1F receptor", "format": "functional"}, "Oryctolagus cuniculus [17]": {"organism": "Oryctolagus cuniculus", "test": "In vitro concentration of maximum contractile response in rabbit saphenous vein", "format": "functional", "outline": "as §3"}, "[18]": {"target": "5-hydroxytryptamine receptor 7 (Homo sapiens, UniProt P34969)", "sequence (P34969 whole entry)": "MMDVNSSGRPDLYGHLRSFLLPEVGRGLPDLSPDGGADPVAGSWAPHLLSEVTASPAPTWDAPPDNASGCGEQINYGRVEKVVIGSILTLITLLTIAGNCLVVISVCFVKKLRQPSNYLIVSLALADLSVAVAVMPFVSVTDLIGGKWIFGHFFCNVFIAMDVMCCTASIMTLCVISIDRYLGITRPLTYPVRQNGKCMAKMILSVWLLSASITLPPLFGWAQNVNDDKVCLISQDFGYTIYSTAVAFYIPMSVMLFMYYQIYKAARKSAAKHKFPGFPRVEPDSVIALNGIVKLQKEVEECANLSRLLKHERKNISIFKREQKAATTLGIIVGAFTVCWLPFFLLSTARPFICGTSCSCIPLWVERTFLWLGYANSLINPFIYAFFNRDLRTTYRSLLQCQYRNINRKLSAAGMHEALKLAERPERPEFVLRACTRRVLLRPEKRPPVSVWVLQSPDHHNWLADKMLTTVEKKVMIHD", "test": "In vitro binding affinity by radioligand binding assay using cell line expressing human 5-hydroxytryptamine 7 receptor"}},
  "data": [
    {"smiles": "CCC(=O)Nc1ccc2[nH]cc(C3CCN(C)CC3)c2n1", "values": [
      {"measurement": "Ki", "setting": "[1]", "value": 1000, "unit": "nM"},
      {"measurement": "Ki", "setting": "[2]", "value": 720, "unit": "nM"},
      {"measurement": "EC50", "setting": "[3]", "value": 32, "unit": "nM"},
      {"measurement": "Emax", "setting": "[4]", "value": 88, "unit": "%"},
      {"measurement": "Ki", "setting": "[5]", "value": 5.5, "unit": "nM"},
      {"measurement": "Ki", "setting": "[6]", "value": 770, "unit": "nM"},
      {"measurement": "Ki", "setting": "[7]", "value": 730, "unit": "nM"},
      {"measurement": "Ki", "setting": "[8]", "value": 310, "unit": "nM"},
      {"measurement": "Ki", "setting": "[9]", "value": "> 10000", "unit": "nM"},
      {"measurement": "Ki", "setting": "[10]", "value": 3400, "unit": "nM"},
      {"measurement": "Ki", "setting": "[11]", "value": 1120, "unit": "nM"},
      {"measurement": "Ki", "setting": "[12]", "value": 2400, "unit": "nM"},
      {"measurement": "Efficacy", "setting": "Cavia porcellus [13]", "value": 1.2},
      {"measurement": "Efficacy", "setting": "Cavia porcellus [14]", "value": 1},
      {"measurement": "Response", "setting": "Oryctolagus cuniculus [15]", "value": 3, "unit": "%"}
    ]},
    {"smiles": "CC(=O)Nc1ccc2[nH]cc(C3CCN(C)CC3)c2n1", "values": [
      {"measurement": "Ki", "setting": "[1]", "value": 620, "unit": "nM"},
      {"measurement": "Ki", "setting": "[2]", "value": 270, "unit": "nM"},
      {"measurement": "EC50", "setting": "[16]", "value": 36, "unit": "nM"},
      {"measurement": "Emax", "setting": "[4]", "value": 98, "unit": "%"},
      {"measurement": "Ki", "setting": "[5]", "value": 5, "unit": "nM"},
      {"measurement": "Ki", "setting": "[7]", "value": 250, "unit": "nM"},
      {"measurement": "Efficacy", "setting": "Cavia porcellus [13]", "value": 1},
      {"measurement": "Efficacy", "setting": "Cavia porcellus [14]", "value": 1.1},
      {"measurement": "Response", "setting": "Oryctolagus cuniculus [15]", "value": 5.7, "unit": "%"},
      {"measurement": "Concentration of max response", "setting": "Oryctolagus cuniculus [17]", "value": 30, "unit": "µM"}
    ]},
    {"smiles": "CN1CCC(c2c[nH]c3ccc(NC(=O)c4ccc(F)cc4)nc23)CC1", "values": [
      {"measurement": "Ki", "setting": "[1]", "value": 56, "unit": "nM"},
      {"measurement": "Ki", "setting": "[2]", "value": 1200, "unit": "nM"},
      {"measurement": "Ki", "setting": "[5]", "value": 7.6, "unit": "nM"},
      {"measurement": "Ki", "setting": "[6]", "value": 660, "unit": "nM"},
      {"measurement": "Ki", "setting": "[7]", "value": 730, "unit": "nM"},
      {"measurement": "Ki", "setting": "[8]", "value": 1900, "unit": "nM"},
      {"measurement": "Ki", "setting": "[9]", "value": "> 10000", "unit": "nM"},
      {"measurement": "Ki", "setting": "[10]", "value": 4800, "unit": "nM"},
      {"measurement": "Ki", "setting": "[11]", "value": "> 10000", "unit": "nM"},
      {"measurement": "Ki", "setting": "[12]", "value": 4000, "unit": "nM"},
      {"measurement": "Ki", "setting": "[18]", "value": "> 5000", "unit": "nM"},
      {"measurement": "Response", "setting": "Oryctolagus cuniculus [15]", "value": 16, "unit": "%"}
    ]},
    {"smiles": "CN1CCC(c2c[nH]c3ccc(NC(=O)c4ccc(C#N)cc4)nc23)CC1", "values": [
      {"measurement": "Ki", "setting": "[1]", "value": 31, "unit": "nM"},
      {"measurement": "Ki", "setting": "[2]", "value": 310, "unit": "nM"},
      {"measurement": "Ki", "setting": "[5]", "value": 7.2, "unit": "nM"},
      {"measurement": "Ki", "setting": "[7]", "value": 380, "unit": "nM"},
      {"measurement": "Efficacy", "setting": "Cavia porcellus [13]", "value": 1.5},
      {"measurement": "Response", "setting": "Oryctolagus cuniculus [15]", "value": 1.1, "unit": "%"},
      {"measurement": "Concentration of max response", "setting": "Oryctolagus cuniculus [17]", "value": 30, "unit": "µM"}
    ]}
  ]
}
